EBNA-1 inhibitor: blocks EBNA-1 binding to DNA; EBNA-1 DNA binding, fluorescence polarization; inhibition, % at 14.8 µM; 300,000 compounds, 0.34% hits; AID 1950; in the data active = inhibition above about 28%
FGF22 binding: FGF22 (human) thermal shift binding | Q9HCT0 | recombinant FGF22 thermal shift, SYPRO orange fluorescence; percent of sucrose octasulfate shift, DMSO zero | activity (Tm shift, normalised), % at 9.99 µM | 340,000 compounds, 1.5% hits;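 active = mean Tm shift, scaled 0 neutral to 100 positive control, at about 1.3% or above, every replicate too, limit read from the data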
Target sequence (Q9HCT0 whole entry, looked up): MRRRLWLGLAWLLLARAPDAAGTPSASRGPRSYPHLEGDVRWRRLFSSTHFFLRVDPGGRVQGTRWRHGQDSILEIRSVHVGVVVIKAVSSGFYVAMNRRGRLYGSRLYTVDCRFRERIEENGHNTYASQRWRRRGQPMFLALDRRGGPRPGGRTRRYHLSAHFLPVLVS
ZTA DNA inh: counter-screen for EBNA-1 inhibitors: inhibitors of Epstein-Barr virus ZTA. AID 2234. ZTA-DNA binding, fluorescence polarization. 320,000 compounds, 0.15% hits. P03206. inhibition, % at 11 µM; in the data active = inhibition above about 33%
Target sequence (P03206 whole entry, looked up): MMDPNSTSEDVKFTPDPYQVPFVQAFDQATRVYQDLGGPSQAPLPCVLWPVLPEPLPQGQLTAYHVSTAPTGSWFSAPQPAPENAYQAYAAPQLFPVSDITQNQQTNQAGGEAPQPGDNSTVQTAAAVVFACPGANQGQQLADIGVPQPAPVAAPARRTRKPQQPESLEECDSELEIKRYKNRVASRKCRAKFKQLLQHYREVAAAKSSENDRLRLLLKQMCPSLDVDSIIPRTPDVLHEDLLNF
GRIN3A LBD mod: modulators (binders) of human NR3A ligand-binding domain | NR3A LBD differential scanning fluorimetry, Tm shift; 0% = protein alone, 100% = glycine-bound protein | Tm shift relative to glycine control, % at 25 µM | 340,000 compounds, 2.5% hits;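 active = melting temperature shift of at least 10% of the positive control shift, at one fixed dose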
DNA FID counter: counter-screen for HCV NS3 helicase inhibitors: DNA intercalator displacement; DNA fluorescent intercalator displacement, fluorescence; inhibition, % at 7.9 µM; 290,000 compounds, 0.17% hits; AID 1845; in the data active = inhibition above about 37%;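 also: 0% = vehicle and 100% = reference compound; higher means more ethidium bromide displaced from hairpin DNA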
NS3 helicase inh: blocks Hepatitis C virus NS3 helicase unwinding | inhibition, % at 10.9 µM | AID 1800 | NS3 helicase DNA unwinding, Cy5 molecular beacon fluorescence | 290,000 compounds, 0.56% hits;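 active = inhibition above the mean of all tested compounds plus 3 SD, set per campaign, cut at about 35% in these data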;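 also: 0% = DMSO wells and 100% = thioflavine S control wells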
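Compound dosing – single dose, 10.9 µM nominal final, DMSO 0.8% final · System – NS3 helicase fragment of HCV · Buffer or medium – MOPS pH 6.5, MgCl2, DTT, Tween20, BSA · Signal – Cy5 beacon fluorescence read at start and 1 h · Also added – annealed dual-labelled DNA beacon duplex, ATP-started · Schedule – 1 h at 25 °C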
* marks the source's active call; other numbers are inactive results; / = not tested or not shown; + = active, no number. In the library only some 3.6% were active in any assay of this set; here they are far more common.

SMILES	EBNA-1 inhibitor	FGF22 binding	ZTA DNA inh	GRIN3A LBD mod	DNA FID counter	NS3 helicase inh
CN(C(=O)COC(=O)c1ccc2ccccc2n1)C1CCS(=O)(=O)C1 (stereo not given)	+	0.1	+	1.8	1.9	-8.5
CCOc1ccc(NC(=O)CNc2ccc(C)cc2Cl)cc1	3.1	/	-6.5	34.0*	-21.0	-8.7
C[C@@H]1CN([C@@H](C)CO)C(=O)c2cc(C#CC3CCCC3)cnc2O[C@H]1CN(C)C(=O)c1ccncc1	/	0.1	/	/	/	/
O=C(/C=C/c1ccc(N2CCCCC2)c([N+](=O)[O-])c1)c1ccc(O)cc1	-7.5	43.1*	-9.5	10.7*	5.2	-13.5
CC1(OC(=O)c2cnc3ccccc3n2)C(=O)C=C2C=C(C3CC3)OC=C2C1=O (stereo not given)	27.5*	/	47.7*	/	/	/
O=C(Cc1ccccc1)N1CC2(C1)[C@H](c1ccccc1)[C@H](CO)N2C(=O)Cc1ccccc1	/	0.0	/	/	/	/
Cn1c(SCC(=O)NC2(C#N)CCCCC2)nnc1-c1cccnc1	15.2	-0.1	9.4	17.4*	-9.3	9.2
Cc1cc(NC(=O)/C=C/c2ccccc2Cl)no1	-5.5	/	7.1	0.3	1.3	0.0
COc1ccc(CN(C)C[C@@H]2OCCCC[C@H](C)Oc3ccc(NS(=O)(=O)c4cccs4)cc3C(=O)N([C@@H](C)CO)C[C@H]2C)cc1	/	0.0	/	/	/	/
O=C(COC(=O)c1ccc2[nH]c3c(c2c1)CCCC3)Nc1ccccc1Cl	6.7	42.5	-0.9	12.6*	0.4	3.8
Cc1ccc(NC(=O)COC(=O)Cc2c[nH]c3ccccc23)cc1F	/	0.3	/	14.1*	/	/
C[C@@H]1CN([C@H](C)CO)C(=O)c2cc(NC(=O)Nc3ccc4c(c3)OCO4)ccc2O[C@@H](C)CCCCO[C@H]1CN(C)S(C)(=O)=O	/	-0.7	/	/	/	/
Cc1ccc(C)c(NC(=S)NC(NC(=O)OCc2ccccc2)C(Cl)(Cl)Cl)c1 (stereo not given)	2.5	/	19.4	15.3*	-17.1	17.6
CC(=O)c1ccc(NC(=S)NCCc2ccc(S(N)(=O)=O)cc2)cc1	5.6	1.2	7.3	-0.9	-3.6	5.8
CSc1cccc(NC(=O)Nc2ccc(Cl)cc2)c1	12.2	/	14.9	29.3*	5.8	2.8
Nc1ccc(N2CCCCCC2)cc1	92.6*	/	164.6*	/	2.7	23.4
CC(=O)c1ccc(NC(=O)C(C)N(C)CC(=O)Nc2ccc(Cl)cc2)cc1 (stereo not given)	-8.3	44.3*	4.0	-3.2	-17.3	-0.7
COc1cccc(-c2csc(NC(=O)Nc3ccccc3)n2)c1	5.0	0.7	1.0	32.3*	-6.9	6.5
COc1ccc2nc(NC(=O)c3ccccc3O)sc2c1	-2.8	0.2	-1.2	9.8	5.7	7.3
COc1ccc(/C=C/C(=O)OCCCN(C)C)cc1	5.4	0.4	-8.4	-1.8	-1.7	-8.4
Cc1cc([N+](=O)[O-])nn1CCC(=O)Nc1nccs1	-10.1	43.1*	-1.1	-0.7	4.2	1.2
COc1ccc(C2=NOC(C(=O)N3CCN(C(=O)c4ccco4)CC3)C2)cc1OC (stereo not given)	-3.5	0.0	-5.7	39.4*	-10.7	2.4
CCNC(=O)NC(=O)CSc1ccc2ccccc2c1	-22.6	43.1*	-0.8	2.4	-5.2	-7.4
CC(C)CC#Cc1ccc2c(c1)O[C@@H](CN(C)Cc1ccccc1F)[C@H](C)CN([C@H](C)CO)S2(=O)=O	/	-0.2	/	/	/	/
Nc1cc(=O)[nH]c(SCC(=O)Nc2cc(S(=O)(=O)N3CCCCCC3)ccc2Cl)n1	/	-0.2	/	-1.7	/	/
SMILES	EBNA-1 inhibitor	FGF22 binding	ZTA DNA inh	GRIN3A LBD mod	DNA FID counter	NS3 helicase inh
CN(C)C(=O)C[C@H]1CC[C@H](NS(=O)(=O)c2ccccc2)[C@@H](CO)O1	/	-0.4	/	/	/	/
CCC(c1nc2ccccc2[nH]1)n1c(-c2ccc3cc[nH]c3c2)nc2ccccc21 (stereo not given)	/	1.5*	/	/	/	/
C[C@H](CO)N1C[C@H](C)[C@H](CN(C)S(=O)(=O)c2ccc(Oc3ccccc3)nc2)OCc2cn(nn2)CCCC1=O	/	0.3	/	/	/	/
O=C1OCCN1C(=O)[C@H]1[C@H](c2ccc(Cl)cc2)C(c2ccc(F)cc2)=NN1c1ccc(Br)cc1	/	0.2	/	18.1*	/	/
CS(=O)(=O)c1cnc2c(-c3ccc(F)cc3)cnn2c1N	16.2	/	-2.3	36.9*	-2.8	12.5
CN(C)/C=C(\C=O)c1ncc(C(F)(F)F)cc1Cl	-14.5	43.0*	-8.1	0.8	1.6	2.4
C[C@H](CO)N1C[C@H](C)[C@H](CN(C)S(=O)(=O)c2ccc(F)cc2)Oc2ccc(NS(=O)(=O)c3ccc(Cl)cc3)cc2C1=O	/	-0.1	/	/	/	/
COc1ccc(C(=O)/C=C\c2ccc(NC(=O)c3cccs3)cc2)cc1	9.3	/	8.5	23.0*	-2.6	-3.8
Cc1ccc(SCCC(=O)Nc2ccc(Br)c(C)c2)cc1	7.4	-0.1	26.3	-1.6	-5.7	3.5
COc1ccc2cc(-c3cccnc3)ncc2c1	/	-0.1	10.7	-2.1	/	/
COc1cccc(-c2csc(Nc3ccc(Oc4ccccc4)cc3)n2)c1	/	0.0	/	/	/	/
Cc1cc(-c2csc(N)n2)c(C)n1C	-7.9	/	-2.8	-1.0	2.8	2.3
O=C(/C=C/c1cccs1)Nc1nc(-c2ccccc2)cs1	-5.9	/	-14.6	17.3*	-3.7	-0.5
COCCN(C[C@H]1[C@H](c2ccccc2)[C@@H](CO)N1C(C)=O)C(=O)c1ccncc1	/	0.0	/	/	/	/
O=C(NCC1CCCN(Cc2ccccc2F)C1)c1cccc(C(F)(F)F)c1 (stereo not given)	-10.5	42.9*	-17.0	2.6	23.5	2.2
O=C(Nc1ccc2ccccc2c1)c1cccc([N+](=O)[O-])c1	10.5	0.0	0.6	30.3*	9.9	3.2
C[C@H]1CN([C@@H](C)CO)C(=O)c2cccc(NS(=O)(=O)c3ccccc3)c2O[C@@H]1CN(C)S(=O)(=O)c1cccs1	/	-0.6	/	/	/	/
CCOC(=O)C1Nc2ccc(C)cc2C2C=CCC12 (stereo not given)	3.4	0.0	-0.9	-2.8	/	/
CCOC(=O)c1c(C)n(C)c2cc(Br)c(C(=O)OC)cc12	11.4	/	5.4	1.3	-17.0	14.1
O=C(NCCN1CCOCC1)c1ccc2c(c1)N(Cc1ccc(F)cc1)C(=O)CS2	-3.2	0.0	-20.0	-2.2	-1.8	1.0
N=C1/C(=C\c2ccc(OC(=O)c3ccco3)cc2)C(=O)N=C2SC=NN12	/	44.2*	/	-0.3	-17.2	11.5
CCOC(=O)COc1ccc(S(=O)(=O)Nc2ccc(C)cc2)cc1	8.5	/	4.1	-0.7	-18.9	4.1
COc1cccc(NC(=O)N2C[C@H](O)COC[C@H]3O[C@@H](CC(=O)NCc4ccccc4F)CC[C@@H]32)c1	/	-0.5	/	/	/	/
Cc1ccc(CN2C(=O)CSc3ccc(C(=O)NCCN4CCOCC4)cc32)cc1	-8.0	/	6.6	-1.1	42.8*	-24.3
C[C@@H]1CN([C@@H](C)CO)C(=O)c2cc(C#CC3CC3)cnc2O[C@@H]1CN(C)S(C)(=O)=O	/	-0.1	/	/	/	/
C[C@H]1CN([C@@H](C)CO)C(=O)c2cc(-c3ccccc3F)cnc2O[C@@H]1CN(C)C(=O)CN(C)C	/	-0.3	/	/	/	/

Assay outcomes from PubChem BioAssay.
